System: U2OS
Assay: Multiplex assay against U2OS
Assay type: toxicity, cell-based
Conditions: human
Summary of the method: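 On a CQ1 microscope at 37°C and 5% CO2, live cells were imaged after compound addition. They had been stained at seeding with Hoechst33342, BioTracker Green Microtubule Cytoskeleton Dye, MitoTracker Red and Annexin V Alexa Fluor 680. CellPathfinder machine-learning gating assigned cells to Hoechst high-intensity objects or normal cells, normal cells to healthy, pyknosed or fragmented nuclei, and pyknosed cells to mitotic or apoptotic. Tubulin, mitochondrial-mass and membrane-permeability phenotypes are per cents of healthy-nucleus cells.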

[1] = 12 h, 1 µM, compound concentration 1 uM, replicate 1
[2] = 12 h, 1 µM, compound concentration 1 uM, replicate 2
[3] = 12 h, 10 µM, compound concentration 10 uM, replicate 1
[4] = 12 h, 10 µM, compound concentration 10 uM, replicate 2
[5] = 24 h, 1 µM, compound concentration 1 uM, replicate 1
[6] = 24 h, 1 µM, compound concentration 1 uM, replicate 2
[7] = 24 h, 10 µM, compound concentration 10 uM, replicate 1
[8] = 24 h, 10 µM, compound concentration 10 uM, replicate 2
[9] = 48 h, 1 µM, compound concentration 1 uM, replicate 1
[10] = 48 h, 1 µM, compound concentration 1 uM, replicate 2
[11] = 48 h, 10 µM, compound concentration 10 uM, replicate 1
[12] = 48 h, 10 µM, compound concentration 10 uM, replicate 2

C=CCN1C[C@H](C(=O)N(CCCN(C)C)C(=O)NCC)C[C@@H]2c3cccc4[nH]cc(c34)C[C@H]21 [CABERGOLINE]
Population Apoptotic (%) [1]: 86% | Population Fragmented Nuclei (%) [1]: 13% | Population Healthy Nuclei (%) [1]: 72% | Population Hoechst High Intensity Objects (%) [1]: 2% | Population Membrane Permeable-Phenotype (%) [1]: 3% | Population Mitochondria Different-Phenotype (%) [1]: 1% | Population Mitotic Cells (%) [1]: 13% | Population Normal (%) [1]: 97% | Population Pyknosed Nuclei (%) [1]: 13% | Population Tubulin-Different-Phenotype (%) [1]: 1% | Total Cell Count [1]: 228 | Population Apoptotic (%) [2]: 57% | Population Fragmented Nuclei (%) [2]: 9% | Population Healthy Nuclei (%) [2]: 84% | Population Hoechst High Intensity Objects (%) [2]: 3% | Population Membrane Permeable-Phenotype (%) [2]: 8% | Population Mitochondria Different-Phenotype (%) [2]: 4% | Population Mitotic Cells (%) [2]: 42% | Population Normal (%) [2]: 96% | Population Pyknosed Nuclei (%) [2]: 5% | Population Tubulin-Different-Phenotype (%) [2]: 5% | Total Cell Count [2]: 129 | Population Apoptotic (%) [3]: 69% | Population Fragmented Nuclei (%) [3]: 35% | Population Healthy Nuclei (%) [3]: 52% | Population Hoechst High Intensity Objects (%) [3]: 3% | Population Membrane Permeable-Phenotype (%) [3]: 15% | Population Mitochondria Different-Phenotype (%) [3]: 9% | Population Mitotic Cells (%) [3]: 30% | Population Normal (%) [3]: 96% | Population Pyknosed Nuclei (%) [3]: 11% | Population Tubulin-Different-Phenotype (%) [3]: 11% | Total Cell Count [3]: 228 | Population Apoptotic (%) [4]: 64% | Population Fragmented Nuclei (%) [4]: 17% | Population Healthy Nuclei (%) [4]: 70% | Population Hoechst High Intensity Objects (%) [4]: 2% | Population Membrane Permeable-Phenotype (%) [4]: 13% | Population Mitochondria Different-Phenotype (%) [4]: 21% | Population Mitotic Cells (%) [4]: 35% | Population Normal (%) [4]: 97% | Population Pyknosed Nuclei (%) [4]: 12% | Population Tubulin-Different-Phenotype (%) [4]: 9% | Total Cell Count [4]: 143 | Population Apoptotic (%) [5]: 82% | Population Fragmented Nuclei (%) [5]: 15% | Population Healthy Nuclei (%) [5]: 74% | Population Hoechst High Intensity Objects (%) [5]: 3% | Population Membrane Permeable-Phenotype (%) [5]: 1% | Population Mitochondria Different-Phenotype (%) [5]: 1% | Population Mitotic Cells (%) [5]: 17% | Population Normal (%) [5]: 96% | Population Pyknosed Nuclei (%) [5]: 10% | Population Tubulin-Different-Phenotype (%) [5]: 0% | Total Cell Count [5]: 295 | Population Apoptotic (%) [6]: 64% | Population Fragmented Nuclei (%) [6]: 7% | Population Healthy Nuclei (%) [6]: 83% | Population Hoechst High Intensity Objects (%) [6]: 1% | Population Membrane Permeable-Phenotype (%) [6]: 9% | Population Mitochondria Different-Phenotype (%) [6]: 4% | Population Mitotic Cells (%) [6]: 35% | Population Normal (%) [6]: 98% | Population Pyknosed Nuclei (%) [6]: 8% | Population Tubulin-Different-Phenotype (%) [6]: 6% | Total Cell Count [6]: 162 | Population Apoptotic (%) [7]: 65% | Population Fragmented Nuclei (%) [7]: 33% | Population Healthy Nuclei (%) [7]: 54% | Population Hoechst High Intensity Objects (%) [7]: 3% | Population Membrane Permeable-Phenotype (%) [7]: 10% | Population Mitochondria Different-Phenotype (%) [7]: 5% | Population Mitotic Cells (%) [7]: 34% | Population Normal (%) [7]: 96% | Population Pyknosed Nuclei (%) [7]: 11% | Population Tubulin-Different-Phenotype (%) [7]: 4% | Total Cell Count [7]: 228 | Population Apoptotic (%) [8]: 88% | Population Fragmented Nuclei (%) [8]: 14% | Population Healthy Nuclei (%) [8]: 75% | Population Hoechst High Intensity Objects (%) [8]: 2% | Population Membrane Permeable-Phenotype (%) [8]: 13% | Population Mitochondria Different-Phenotype (%) [8]: 12% | Population Mitotic Cells (%) [8]: 11% | Population Normal (%) [8]: 97% | Population Pyknosed Nuclei (%) [8]: 10% | Population Tubulin-Different-Phenotype (%) [8]: 10% | Total Cell Count [8]: 165 | Population Apoptotic (%) [9]: 88% | Population Fragmented Nuclei (%) [9]: 13% | Population Healthy Nuclei (%) [9]: 77% | Population Hoechst High Intensity Objects (%) [9]: 2% | Population Membrane Permeable-Phenotype (%) [9]: 5% | Population Mitochondria Different-Phenotype (%) [9]: 1% | Population Mitotic Cells (%) [9]: 11% | Population Normal (%) [9]: 97% | Population Pyknosed Nuclei (%) [9]: 8% | Population Tubulin-Different-Phenotype (%) [9]: 3% | Total Cell Count [9]: 405 | Population Apoptotic (%) [10]: 93% | Population Healthy Nuclei (%) [10]: 73% | Population Hoechst High Intensity Objects (%) [10]: 3% | Population Membrane Permeable-Phenotype (%) [10]: 4% | Population Mitochondria Different-Phenotype (%) [10]: 4% | Population Mitotic Cells (%) [10]: 6% | Population Normal (%) [10]: 96% | Population Pyknosed Nuclei (%) [10]: 13% | Total Cell Count [10]: 221 | Population Apoptotic (%) [11]: 86% | Population Fragmented Nuclei (%) [11]: 30% | Population Healthy Nuclei (%) [11]: 57% | Population Hoechst High Intensity Objects (%) [11]: 3% | Population Membrane Permeable-Phenotype (%) [11]: 7% | Population Mitochondria Different-Phenotype (%) [11]: 1% | Population Mitotic Cells (%) [11]: 13% | Population Normal (%) [11]: 96% | Population Pyknosed Nuclei (%) [11]: 12% | Population Tubulin-Different-Phenotype (%) [11]: 3% | Total Cell Count [11]: 303 | Population Apoptotic (%) [12]: 87% | Population Fragmented Nuclei (%) [12]: 13% | Population Healthy Nuclei (%) [12]: 66% | Population Hoechst High Intensity Objects (%) [12]: 4% | Population Membrane Permeable-Phenotype (%) [12]: 9% | Population Mitochondria Different-Phenotype (%) [12]: 9% | Population Mitotic Cells (%) [12]: 12% | Population Normal (%) [12]: 95% | Population Pyknosed Nuclei (%) [12]: 20% | Population Tubulin-Different-Phenotype (%) [12]: 5% | Total Cell Count [12]: 206

O=C(Nc1cc(-c2ccccc2)nn1-c1ccccc1F)c1ccc([N+](=O)[O-])cc1
Population Apoptotic (%) [1]: 86% | Population Fragmented Nuclei (%) [1]: 25% | Population Healthy Nuclei (%) [1]: 66% | Population Hoechst High Intensity Objects (%) [1]: 4% | Population Membrane Permeable-Phenotype (%) [1]: 10% | Population Mitochondria Different-Phenotype (%) [1]: 4% | Population Mitotic Cells (%) [1]: 13% | Population Normal (%) [1]: 95% | Population Pyknosed Nuclei (%) [1]: 8% | Population Tubulin-Different-Phenotype (%) [1]: 4% | Total Cell Count [1]: 293 | Population Apoptotic (%) [2]: 91% | Population Fragmented Nuclei (%) [2]: 14% | Population Healthy Nuclei (%) [2]: 78% | Population Hoechst High Intensity Objects (%) [2]: 1% | Population Membrane Permeable-Phenotype (%) [2]: 9% | Population Mitotic Cells (%) [2]: 8% | Population Normal (%) [2]: 98% | Population Pyknosed Nuclei (%) [2]: 6% | Population Tubulin-Different-Phenotype (%) [2]: 9% | Total Cell Count [2]: 182 | Population Apoptotic (%) [3]: 66% | Population Fragmented Nuclei (%) [3]: 30% | Population Healthy Nuclei (%) [3]: 60% | Population Hoechst High Intensity Objects (%) [3]: 3% | Population Membrane Permeable-Phenotype (%) [3]: 11% | Population Mitochondria Different-Phenotype (%) [3]: 5% | Population Mitotic Cells (%) [3]: 33% | Population Normal (%) [3]: 96% | Population Pyknosed Nuclei (%) [3]: 9% | Population Tubulin-Different-Phenotype (%) [3]: 7% | Total Cell Count [3]: 293 | Population Apoptotic (%) [4]: 94% | Population Fragmented Nuclei (%) [4]: 12% | Population Healthy Nuclei (%) [4]: 73% | Population Hoechst High Intensity Objects (%) [4]: 0% | Population Mitochondria Different-Phenotype (%) [4]: 8% | Population Mitotic Cells (%) [4]: 5% | Population Normal (%) [4]: 100% | Population Pyknosed Nuclei (%) [4]: 13% | Population Tubulin-Different-Phenotype (%) [4]: 6% | Total Cell Count [4]: 134 | Population Apoptotic (%) [5]: 91% | Population Fragmented Nuclei (%) [5]: 24% | Population Healthy Nuclei (%) [5]: 68% | Population Hoechst High Intensity Objects (%) [5]: 3% | Population Membrane Permeable-Phenotype (%) [5]: 6% | Population Mitochondria Different-Phenotype (%) [5]: 4% | Population Mitotic Cells (%) [5]: 8% | Population Normal (%) [5]: 96% | Population Pyknosed Nuclei (%) [5]: 7% | Population Tubulin-Different-Phenotype (%) [5]: 5% | Total Cell Count [5]: 342 | Population Apoptotic (%) [6]: 100% | Population Fragmented Nuclei (%) [6]: 15% | Population Healthy Nuclei (%) [6]: 76% | Population Hoechst High Intensity Objects (%) [6]: 1% | Population Membrane Permeable-Phenotype (%) [6]: 9% | Population Mitochondria Different-Phenotype (%) [6]: 5% | Population Mitotic Cells (%) [6]: 0% | Population Normal (%) [6]: 98% | Population Pyknosed Nuclei (%) [6]: 8% | Population Tubulin-Different-Phenotype (%) [6]: 6% | Total Cell Count [6]: 226 | Population Apoptotic (%) [7]: 91% | Population Fragmented Nuclei (%) [7]: 25% | Population Healthy Nuclei (%) [7]: 64% | Population Hoechst High Intensity Objects (%) [7]: 1% | Population Membrane Permeable-Phenotype (%) [7]: 7% | Population Mitochondria Different-Phenotype (%) [7]: 3% | Population Mitotic Cells (%) [7]: 8% | Population Normal (%) [7]: 98% | Population Pyknosed Nuclei (%) [7]: 9% | Population Tubulin-Different-Phenotype (%) [7]: 5% | Total Cell Count [7]: 353 | Population Apoptotic (%) [8]: 100% | Population Fragmented Nuclei (%) [8]: 14% | Population Healthy Nuclei (%) [8]: 76% | Population Hoechst High Intensity Objects (%) [8]: 0% | Population Membrane Permeable-Phenotype (%) [8]: 11% | Population Mitochondria Different-Phenotype (%) [8]: 8% | Population Mitotic Cells (%) [8]: 0% | Population Normal (%) [8]: 99% | Population Tubulin-Different-Phenotype (%) [8]: 8% | Total Cell Count [8]: 164 | Population Apoptotic (%) [9]: 89% | Population Fragmented Nuclei (%) [9]: 17% | Population Healthy Nuclei (%) [9]: 73% | Population Hoechst High Intensity Objects (%) [9]: 2% | Population Membrane Permeable-Phenotype (%) [9]: 9% | Population Mitochondria Different-Phenotype (%) [9]: 5% | Population Mitotic Cells (%) [9]: 10% | Population Normal (%) [9]: 97% | Population Pyknosed Nuclei (%) [9]: 8% | Population Tubulin-Different-Phenotype (%) [9]: 5% | Total Cell Count [9]: 475 | Population Apoptotic (%) [10]: 90% | Population Fragmented Nuclei (%) [10]: 12% | Population Healthy Nuclei (%) [10]: 79% | Population Hoechst High Intensity Objects (%) [10]: 1% | Population Membrane Permeable-Phenotype (%) [10]: 6% | Population Mitochondria Different-Phenotype (%) [10]: 4% | Population Normal (%) [10]: 98% | Total Cell Count [10]: 371 | Population Apoptotic (%) [11]: 81% | Population Fragmented Nuclei (%) [11]: 20% | Population Healthy Nuclei (%) [11]: 67% | Population Hoechst High Intensity Objects (%) [11]: 2% | Population Membrane Permeable-Phenotype (%) [11]: 8% | Population Mitochondria Different-Phenotype (%) [11]: 4% | Population Mitotic Cells (%) [11]: 18% | Population Normal (%) [11]: 97% | Population Pyknosed Nuclei (%) [11]: 12% | Population Tubulin-Different-Phenotype (%) [11]: 6% | Total Cell Count [11]: 445 | Population Apoptotic (%) [12]: 89% | Population Fragmented Nuclei (%) [12]: 10% | Population Healthy Nuclei (%) [12]: 76% | Population Membrane Permeable-Phenotype (%) [12]: 11% | Population Mitochondria Different-Phenotype (%) [12]: 8% | Population Mitotic Cells (%) [12]: 10% | Population Pyknosed Nuclei (%) [12]: 13% | Population Tubulin-Different-Phenotype (%) [12]: 8% | Total Cell Count [12]: 226
